Assay results published in ChEMBL document CHEMBL4371052, “Diarylcarbonates are a new class of deubiquitinating enzyme inhibitor” (Bioorg Med Chem Lett, 2019).
Calls of active or inactive are those of the source. The rule behind the calls is not given here.

Legend:
[1] = molecular target: Pancreatic elastase (Sus scrofa) (UniProt P08419+P00772); experiment: Inhibition of porcine pancreatic elastase; assay type: protein assay
[2] = molecular target: Ubiquitin carboxyl-terminal hydrolase 7 (Homo sapiens) (UniProt Q93009); experiment: Inhibition of USP7 in HEK293T cell lysates at 25 uM using HA-tagged vinyl-sulfone as substrate preincubated for 19 to 60 mins followed by substrate addition and measured after 19 to 25 mins by Western blot analysis; assay type: subcellular; conditions: Lysate
[3] = molecular target: Trypsin (Homo sapiens, UniProt P07477+P07478+P35030); experiment: Substrate activity at trypsin (unknown origin) by Michaelis-Menten plot analysis; assay type: ADME, protein assay
How it was run: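 Diarylcarbonate hydrolysis by chymotrypsin or trypsin measured across substrate concentrations; velocity versus substrate concentration fit for Km and kcat.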

[4] = molecular target: Ubiquitin carboxyl-terminal hydrolase isozyme L1 (Homo sapiens) (UniProt P09936); experiment: Inhibition of UCHL1 in HEK293T cell lysates assessed as enzyme recovery at 250 uM using HA-tagged vinyl-sulfone as substrate […] followed by 10-fold dilution and subsequent substrate addition measured within 15 mins by Western blot analysis; assay type: subcellular; conditions: Lysate
[5] = system: K562; experiment: Cell cycle arrest in human K562 cells assessed as increase in accumulation at G1-phase after 24 hrs by propidium iodide staining based flow cytometry; assay type: functional
How it was run: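 K562 cells exposed to compound for 24 h, then analysed for cell cycle by FACS. Sub-G1 cells were counted as apoptotic, with the G1 fraction reported separately.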

[6] = molecular target: T1, Ubiquitin carboxyl-terminal hydrolase 8 (Homo sapiens) (UniProt P40818); experiment: Inhibition of USP8 in HEK293T cell lysates at 25 uM using HA-tagged vinyl-sulfone as substrate measured after 2 to 30 mins by Western blot analysis; assay type: subcellular; conditions: Lysate
T1 sequence (whole entry): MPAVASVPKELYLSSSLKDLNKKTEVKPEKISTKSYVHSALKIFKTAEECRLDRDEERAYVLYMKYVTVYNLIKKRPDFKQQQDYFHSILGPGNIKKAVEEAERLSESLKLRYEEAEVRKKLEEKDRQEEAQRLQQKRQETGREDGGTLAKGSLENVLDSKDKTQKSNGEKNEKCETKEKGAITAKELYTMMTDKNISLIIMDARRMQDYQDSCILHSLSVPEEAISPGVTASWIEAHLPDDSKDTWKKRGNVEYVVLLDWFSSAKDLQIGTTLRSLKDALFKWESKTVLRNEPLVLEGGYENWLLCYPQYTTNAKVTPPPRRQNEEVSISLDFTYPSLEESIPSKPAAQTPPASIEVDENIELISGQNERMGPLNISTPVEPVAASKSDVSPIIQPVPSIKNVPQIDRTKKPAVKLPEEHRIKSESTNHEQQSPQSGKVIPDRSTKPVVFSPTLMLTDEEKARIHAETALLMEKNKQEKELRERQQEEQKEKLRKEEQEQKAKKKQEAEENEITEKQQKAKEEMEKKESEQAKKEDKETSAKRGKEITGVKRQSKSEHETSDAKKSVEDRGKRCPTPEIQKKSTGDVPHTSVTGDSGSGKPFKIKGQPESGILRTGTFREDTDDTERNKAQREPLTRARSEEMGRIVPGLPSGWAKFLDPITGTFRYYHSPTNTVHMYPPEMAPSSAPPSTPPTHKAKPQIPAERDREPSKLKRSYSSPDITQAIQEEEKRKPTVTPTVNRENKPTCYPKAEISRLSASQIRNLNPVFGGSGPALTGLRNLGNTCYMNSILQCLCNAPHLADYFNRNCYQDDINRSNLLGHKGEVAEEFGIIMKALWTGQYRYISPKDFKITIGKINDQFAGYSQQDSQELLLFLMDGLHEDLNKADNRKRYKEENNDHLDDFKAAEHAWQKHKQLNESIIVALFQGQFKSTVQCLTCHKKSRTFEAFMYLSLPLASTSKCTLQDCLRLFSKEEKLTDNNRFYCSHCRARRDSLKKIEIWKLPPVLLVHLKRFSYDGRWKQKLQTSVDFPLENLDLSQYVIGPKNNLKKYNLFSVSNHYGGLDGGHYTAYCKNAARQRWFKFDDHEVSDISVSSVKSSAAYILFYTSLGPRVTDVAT
How it was run: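 HEK 293T lysate (1.5 mg/ml) given compound (25 μM) or DMSO at the same time as HA-Ub-VS (1.5 μM). Aliquots withdrawn over time were run on SDS-PAGE and immunoblotted for HA.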

[7] = molecular target: Ubiquitin carboxyl-terminal hydrolase 7 (Homo sapiens) (UniProt Q93009); experiment: Inhibition of USP7 in HEK293T cell lysates assessed as enzyme recovery at 250 uM using HA-tagged vinyl-sulfone as substrate […] followed by 10-fold dilution and subsequent substrate addition measured up to 2 hrs by Western blot analysis; assay type: subcellular; conditions: Lysate
[8] = molecular target: Ubiquitin carboxyl-terminal hydrolase 7 (Homo sapiens) (UniProt Q93009); experiment: Inhibition of USP7 in human MCF7 cells assessed as increase in p53 expression at 25 uM after 4 hrs by Western blot analysis; assay type: cell-based
How it was run: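 MCF7 cells treated with compound for 4 h. Mdm2, p53 and p21 levels were determined by immunoblotting.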

[9] = system: K562; experiment: Inhibition of deubiquitinase in human K562 cells assessed as accumulation of K48-linked HMW-Ub protein at 50 uM measured after 2 hrs by Western blot analysis; assay type: cell-based
How it was run: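 K562 cells exposed to compound at 50 μM for 2 h; K48-linked ubiquitin accumulation read by immunoblotting.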

[10] = molecular target: 26S proteasome (Homo sapiens) (UniProt Q99460+P49721+P20618+P28074+P28062+P28065+P28072+O00487+P25786+P25787+P25788+P25789+P28066+P60900+O14818+Q8TAA3+P40306+A5LHX3+P49720+P28070+Q99436+Q16186+P35998+P62191+P43686+P62333+P17980+P62195+Q13200+O43242+O00232+O00231+Q15008+P51665+Q9UNM6+P55036+P48556+P60896); experiment: Inhibition of 26S proteasome in HEK293T cells expressing GFP-fused Ub G76V mutant assessed as increase in GFP fluorescence; assay type: cell-based
How it was run: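 HEK 293T cells expressing G76V Ub-GFP, a fusion uncleavable by DUBs that reports ubiquitin-proteasome flux, treated with compound. GFP fluorescence was the read-out, with bortezomib as proteasome-inhibitor reference.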

[11] = molecular target: T1, Ubiquitin carboxyl-terminal hydrolase 8 (Homo sapiens); experiment: Inhibition of USP8 in HEK293T cell lysates at 25 uM using HA-tagged vinyl-sulfone as substrate preincubated for 19 to 60 mins followed by substrate addition and measured after 19 to 25 mins by Western blot analysis; assay type: subcellular; conditions: Lysate

Chain of Ubiquitin carboxyl-terminal hydrolase 7 (Homo sapiens) (Q93009 whole entry, looked up): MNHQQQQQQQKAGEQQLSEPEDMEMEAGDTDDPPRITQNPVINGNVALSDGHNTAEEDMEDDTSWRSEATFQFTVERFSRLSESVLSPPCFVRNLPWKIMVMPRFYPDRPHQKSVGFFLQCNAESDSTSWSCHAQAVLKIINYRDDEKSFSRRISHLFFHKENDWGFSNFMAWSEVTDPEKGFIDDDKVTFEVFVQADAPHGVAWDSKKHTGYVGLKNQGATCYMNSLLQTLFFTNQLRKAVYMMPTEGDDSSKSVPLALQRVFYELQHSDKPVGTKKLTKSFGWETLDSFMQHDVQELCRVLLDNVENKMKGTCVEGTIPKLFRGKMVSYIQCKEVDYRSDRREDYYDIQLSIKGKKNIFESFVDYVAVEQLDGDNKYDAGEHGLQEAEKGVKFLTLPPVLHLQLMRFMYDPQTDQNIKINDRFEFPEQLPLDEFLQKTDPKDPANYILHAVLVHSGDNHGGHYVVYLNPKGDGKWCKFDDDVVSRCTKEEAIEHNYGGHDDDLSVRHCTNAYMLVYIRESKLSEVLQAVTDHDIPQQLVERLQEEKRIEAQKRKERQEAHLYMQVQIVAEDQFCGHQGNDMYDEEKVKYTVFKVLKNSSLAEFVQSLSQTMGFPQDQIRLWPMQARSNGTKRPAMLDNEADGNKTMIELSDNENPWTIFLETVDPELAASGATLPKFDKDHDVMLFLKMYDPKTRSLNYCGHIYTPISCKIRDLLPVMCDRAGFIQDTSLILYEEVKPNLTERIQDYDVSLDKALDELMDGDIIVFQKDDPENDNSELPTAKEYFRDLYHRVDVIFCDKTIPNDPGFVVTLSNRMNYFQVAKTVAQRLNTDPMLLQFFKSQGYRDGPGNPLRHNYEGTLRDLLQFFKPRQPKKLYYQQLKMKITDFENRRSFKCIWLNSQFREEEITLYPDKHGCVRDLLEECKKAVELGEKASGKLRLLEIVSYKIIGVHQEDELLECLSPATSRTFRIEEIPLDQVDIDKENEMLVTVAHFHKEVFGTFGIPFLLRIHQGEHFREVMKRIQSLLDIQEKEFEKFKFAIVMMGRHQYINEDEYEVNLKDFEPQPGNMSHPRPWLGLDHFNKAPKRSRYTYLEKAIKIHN
Chain of Ubiquitin carboxyl-terminal hydrolase isozyme L1 (Homo sapiens) (P09936 whole entry, looked up): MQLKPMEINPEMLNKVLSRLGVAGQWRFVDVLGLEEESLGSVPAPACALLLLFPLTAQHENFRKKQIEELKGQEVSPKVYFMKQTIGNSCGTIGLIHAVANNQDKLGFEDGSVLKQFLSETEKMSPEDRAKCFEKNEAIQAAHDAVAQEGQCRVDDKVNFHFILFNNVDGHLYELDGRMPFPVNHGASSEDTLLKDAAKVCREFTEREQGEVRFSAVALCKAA

- inhibition [1]: inactive
- inhibition [2]: Active
- Kcat [3]: 0.02 s⁻¹
- Km ([3]; trypsin (isolated enzyme, unknown origin)): 1000 nM
- inhibition [4]: Active
- inhibition [6]: inactive
- inhibition [7]: inactive
- Activity [8]: Active
- inhibition [10]: inactive
- inhibition [11]: Active
Compound: NCc1ccc(OC(=O)Oc2ccc3ccccc3c2)cc1
- Activity [5]: Dose-dependent effect
- inhibition [9]: Active
